# Data reported in ChEMBL document CHEMBL5724801, “EUbOPEN Chemogenomics Library - Multiplex” (2024).
# Values joined by “and” are separate entries in the source; they are usually repeats but may differ in a detail not shown here. Equal values may be shown once.
# Tested on: U2OS
# Assay: Multiplex assay against U2OS
# Format: toxicity, cell-based
# Settings: human
# Summary of the method: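 Compound was added to live cells that had been stained at seeding with Hoechst33342, BioTracker Green Microtubule Cytoskeleton Dye, MitoTracker Red and Annexin V Alexa Fluor 680, and imaging followed on a CQ1 microscope at 37°C and 5% CO2. CellPathfinder machine-learning gating divided cells into Hoechst high-intensity objects or normal cells, normal cells into healthy, pyknosed or fragmented nuclei, and pyknosed cells into mitotic or apoptotic. Tubulin, mitochondrial-mass and membrane-permeability phenotypes are per cents of healthy-nucleus cells.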
# [1] = 12 h, 1 µM, compound concentration 1 uM
# [2] = 12 h, 10 µM, compound concentration 10 uM
# [3] = 24 h, 1 µM, compound concentration 1 uM
# [4] = 24 h, 10 µM, compound concentration 10 uM
# [5] = 48 h, 1 µM, compound concentration 1 uM
# [6] = 48 h, 10 µM, compound concentration 10 uM
structure (smiles),measurement,setting,value
Cc1cccc(NC(=O)CN2CCC(c3ccccn3)CC2)c1.Cl.Cl,Population Apoptotic (%),[1],90% and 57%
same,Population Fragmented Nuclei (%),[1],27% and 17%
same,Population Healthy Nuclei (%),[1],67% and 76%
same,Population Hoechst High Intensity Objects (%),[1],1% and 0%
same,Population Membrane Permeable-Phenotype (%),[1],5% and 4%
same,Population Mitochondria Different-Phenotype (%),[1],2%
same,Population Normal (%),[1],98% and 99%
same,Population Pyknosed Nuclei (%),[1],5% and 6%
same,Population Tubulin-Different-Phenotype (%),[1],3%
same,Total Cell Count,[1],208 and 111
same,Population Apoptotic (%),[2],72% and 66%
same,Population Fragmented Nuclei (%),[2],34% and 21%
same,Population Healthy Nuclei (%),[2],55% and 70%
same,Population Hoechst High Intensity Objects (%),[2],2% and 1%
same,Population Membrane Permeable-Phenotype (%),[2],8% and 12%
same,Population Mitochondria Different-Phenotype (%),[2],6% and 7%
same,Population Mitotic Cells (%),[2],27% and 33%
same,Population Normal (%),[2],97% and 98%
same,Population Pyknosed Nuclei (%),[2],10% and 8%
same,Population Tubulin-Different-Phenotype (%),[2],3% and 9%
same,Total Cell Count,[2],216 and 111
same,Population Apoptotic (%),[3],76% and 73%
same,Population Fragmented Nuclei (%),[3],22% and 21%
same,Population Healthy Nuclei (%),[3],70% and 67%
same,Population Hoechst High Intensity Objects (%),[3],3% and 0%
same,Population Membrane Permeable-Phenotype (%),[3],5% and 7%
same,Population Mitochondria Different-Phenotype (%),[3],3% and 4%
same,Population Mitotic Cells (%),[3],23% and 26%
same,Population Normal (%),[3],96% and 99%
same,Population Pyknosed Nuclei (%),[3],7% and 11%
same,Population Tubulin-Different-Phenotype (%),[3],3% and 5%
same,Total Cell Count,[3],249 and 135
same,Population Apoptotic (%),[4],85% and 75%
same,Population Fragmented Nuclei (%),[4],32% and 20%
same,Population Healthy Nuclei (%),[4],55% and 73%
same,Population Hoechst High Intensity Objects (%),[4],3% and 2%
same,Population Membrane Permeable-Phenotype (%),[4],6% and 17%
same,Population Mitochondria Different-Phenotype (%),[4],3% and 5%
same,Population Mitotic Cells (%),[4],14% and 25%
same,Population Normal (%),[4],96% and 97%
same,Population Pyknosed Nuclei (%),[4],11% and 6%
same,Population Tubulin-Different-Phenotype (%),[4],2% and 10%
same,Total Cell Count,[4],243 and 131
same,Population Apoptotic (%),[5],82% and 94%
same,Population Fragmented Nuclei (%),[5],18% and 17%
same,Population Healthy Nuclei (%),[5],72%
same,Population Hoechst High Intensity Objects (%),[5],2% and 3%
same,Population Membrane Permeable-Phenotype (%),[5],6% and 2%
same,Population Mitochondria Different-Phenotype (%),[5],3%
same,Population Normal (%),[5],97% and 96%
same,Population Pyknosed Nuclei (%),[5],8% and 10%
same,Population Tubulin-Different-Phenotype (%),[5],3% and 2%
same,Total Cell Count,[5],341 and 182
same,Population Apoptotic (%),[6],96% and 83%
same,Population Fragmented Nuclei (%),[6],29% and 19%
same,Population Healthy Nuclei (%),[6],60% and 74%
same,Population Hoechst High Intensity Objects (%),[6],3%
same,Population Membrane Permeable-Phenotype (%),[6],6% and 10%
same,Population Mitochondria Different-Phenotype (%),[6],6% and 4%
same,Population Normal (%),[6],96%
same,Population Pyknosed Nuclei (%),[6],9% and 6%
same,Population Tubulin-Different-Phenotype (%),[6],3% and 4%
same,Total Cell Count,[6],303 and 198
Cc1ccc(-c2c(C(=O)CF)n(CCCO)c3ncnc(N)c23)cc1,Population Apoptotic (%),[1],36.11% and 57.14%
same,Population Fragmented Nuclei (%),[1],2.07% and 1.92%
same,Population Healthy Nuclei (%),[1],88.63% and 84.62%
same,Population Hoechst High Intensity Objects (%),[1],0%
same,Population Membrane Permeable-Phenotype (%),[1],0.29% and 2.27%
same,Population Mitochondria Different-Phenotype (%),[1],0% and 2.27%
same,Population Mitotic Cells (%),[1],63.89% and 42.86%
same,Population Normal (%),[1],100%
same,Population Pyknosed Nuclei (%),[1],9.3% and 13.46%
same,Population Tubulin-Different-Phenotype (%),[1],0.29% and 0%
same,Population Apoptotic (%),[2],50% and 52.94%
same,Population Fragmented Nuclei (%),[2],1.91% and 5.78%
same,Population Healthy Nuclei (%),[2],88.83% and 84.39%
same,Population Hoechst High Intensity Objects (%),[2],0%
same,Population Membrane Permeable-Phenotype (%),[2],0.61% and 4.11%
same,Population Mitochondria Different-Phenotype (%),[2],0% and 3.42%
same,Population Mitotic Cells (%),[2],50% and 47.06%
same,Population Normal (%),[2],100%
same,Population Pyknosed Nuclei (%),[2],9.26% and 9.83%
same,Population Tubulin-Different-Phenotype (%),[2],0.61% and 0%
same,Total Cell Count,[2],367 and 173
same,Population Apoptotic (%),[3],47.37% and 40%
same,Population Fragmented Nuclei (%),[3],1.55% and 4.48%
same,Population Healthy Nuclei (%),[3],91.09% and 84.33%
same,Population Hoechst High Intensity Objects (%),[3],0%
same,Population Membrane Permeable-Phenotype (%),[3],0.43% and 3.54%
same,Population Mitochondria Different-Phenotype (%),[3],0% and 2.65%
same,Population Mitotic Cells (%),[3],52.63% and 60%
same,Population Normal (%),[3],100%
same,Population Pyknosed Nuclei (%),[3],7.36% and 11.19%
same,Population Tubulin-Different-Phenotype (%),[3],0.21% and 0.88%
same,Population Apoptotic (%),[4],54.05% and 43.48%
same,Population Fragmented Nuclei (%),[4],2.71% and 3.7%
same,Population Healthy Nuclei (%),[4],89.58% and 86.83%
same,Population Hoechst High Intensity Objects (%),[4],0%
same,Population Membrane Permeable-Phenotype (%),[4],0.93% and 5.21%
same,Population Mitochondria Different-Phenotype (%),[4],0% and 4.27%
same,Population Mitotic Cells (%),[4],45.95% and 56.52%
same,Population Normal (%),[4],100%
same,Population Pyknosed Nuclei (%),[4],7.71% and 9.47%
same,Population Tubulin-Different-Phenotype (%),[4],1.4% and 0.47%
same,Total Cell Count,[4],480 and 243
same,Population Apoptotic (%),[5],33.82% and 20%
same,Population Fragmented Nuclei (%),[5],3.18% and 5%
same,Population Healthy Nuclei (%),[5],89.85% and 81.36%
same,Population Hoechst High Intensity Objects (%),[5],0%
same,Population Membrane Permeable-Phenotype (%),[5],1.26% and 1.12%
same,Population Mitochondria Different-Phenotype (%),[5],0% and 2.23%
same,Population Mitotic Cells (%),[5],66.18% and 80%
same,Population Normal (%),[5],100%
same,Population Pyknosed Nuclei (%),[5],6.97% and 13.64%
same,Population Tubulin-Different-Phenotype (%),[5],0.34% and 0.56%
same,Population Apoptotic (%),[6],49.33% and 48.98%
same,Population Fragmented Nuclei (%),[6],2.94% and 2.66%
same,Population Healthy Nuclei (%),[6],89.18% and 85.47%
same,Population Hoechst High Intensity Objects (%),[6],0%
same,Population Membrane Permeable-Phenotype (%),[6],0.94% and 1.13%
same,Population Mitochondria Different-Phenotype (%),[6],0% and 1.42%
same,Population Mitotic Cells (%),[6],50.67% and 51.02%
same,Population Normal (%),[6],100%
same,Population Pyknosed Nuclei (%),[6],7.88% and 11.86%
same,Population Tubulin-Different-Phenotype (%),[6],1.06% and 0.57%
same,Total Cell Count,[6],952 and 413
